Experimental findings from ChEMBL document CHEMBL2311311, “Synthesis and in vitro activity of 1,2,4-triazole-ciprofloxacin hybrids against drug-susceptible and drug-resistant bacteria” (Eur J Med Chem, 2013) are described below.

As a reminder, the MIC is the lowest concentration that inhibits growth of the organism. High values mean a less susceptible organism, low ones a more susceptible organism. The term pEC50 denotes the negative decadic logarithm of the EC50, by convention in mol/L. Higher therefore signals a small EC50. The MBC is the lowest tested concentration that kills the bacteria rather than only halting them.

pEC50: −log10 of the molar value. ≈ marks a conversion by molar mass, not a printed value.

Test [1] relates to Micrococcus luteus. The test can be described thus: Antimicrobial activity against Micrococcus luteus ATCC 10240 by broth microdilution method. Format: functional. In outline: (§1)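 Inocula were saline (0.85% NaCl) suspensions at 0.5 McFarland (150 × 10⁶ CFU/mL). Compounds were first screened by agar dilution on Mueller-Hinton agar, and active ones then went to broth microdilution. MIC is the lowest concentration inhibiting growth. The negative control was medium containing DMSO at the final concentration, without compound.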
In general terms: Dilution methods test growth across graded concentrations, often in twofold steps.

A further test relates to Bacillus cereus. The test can be described thus: Antimicrobial activity against Bacillus cereus ATCC 10876 by broth microdilution method. Format: functional. In outline: as §1
A further test deals with Bacillus subtilis. The test can be described thus: Antimicrobial activity against Bacillus subtilis ATCC 6633 by broth microdilution method. Type of test: functional. In outline: as §1
For test [2], the system named is Staphylococcus epidermidis. The test can be described thus: Antimicrobial activity against Staphylococcus epidermidis ATCC 12228 by broth microdilution method. Format: functional. In outline: as §1
Test [3] relates to Staphylococcus aureus. Briefly: Antimicrobial activity against Staphylococcus aureus ATCC 25923 by broth microdilution method. Type of test: functional. In outline:
as §1

The test system of another test is HEK293. Briefly: Cytotoxicity against HEK293 cells after 48 hrs by MTT assay. Type of test: cell-based. The settings on record: Homo sapiens, HEK293, 48 h. An outline of the steps: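 HEK-293 cells were seeded at 3 × 10⁵ cells/well and pre-incubated 24 h at 37 °C under 5% CO₂. Compounds came from 50 mg/mL DMSO stocks diluted in medium with 2% FBS, at final concentrations of 2–500. Exposure was 48 h at 37 °C with MTT formazan read on a plate reader. EC50 is growth inhibition relative to control cells, given as mean ± SD of three independent experiments.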
On the technique in general: Tetrazolium assays rely on reduction of a dye to a coloured formazan, in cell work by metabolically active cells.

The test system of test [4] is Micrococcus luteus. The test can be described thus: Ratio of ciprofloxacin MIC to compound MIC for Micrococcus luteus ATCC 10240 by broth microdilution method. Type of test: functional.
The subject of test [5] is Staphylococcus aureus. The test can be described thus: Ratio of MBC to MIC for methicillin-resistant Staphylococcus aureus 14001 by broth microdilution method. Format: functional. An outline of the steps: (§2)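 Inoculum in sterile saline (0.85% NaCl), adjusted to 0.5 McFarland (150 × 10⁶ CFU/mL). Compounds first screened by agar dilution on Mueller-Hinton agar, then titrated by broth microdilution. Medium with DMSO at the final concentration and no compound served as negative control. MIC is the lowest concentration inhibiting growth. MBC is the lowest concentration giving >99.9% reduction in CFU of the initial inoculum.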

For test [6], the system named is Staphylococcus aureus. The test can be described thus: Antimicrobial activity against methicillin-resistant Staphylococcus aureus 14001 by broth microdilution method. Type of test: functional. An outline of the steps: as §2
The subject of a further test is Proteus mirabilis. Briefly: Antimicrobial activity against Proteus mirabilis ATCC 12453 by broth microdilution method. Format: functional. An outline of the steps:
as §1

The test system of test [7] is Pseudomonas aeruginosa. Briefly: Antimicrobial activity against Pseudomonas aeruginosa ATCC 9027 by broth microdilution method. Type of test: functional. In outline:
as §1

The subject of the next test is Escherichia coli. The test can be described thus: Antimicrobial activity against Escherichia coli ATCC 25922 by broth microdilution method. Type of test: functional. In outline:
as §1

For test [8], the system named is Pseudomonas aeruginosa. The test can be described thus: Ratio of ciprofloxacin MIC to compound MIC for Pseudomonas aeruginosa ATCC 9027 by broth microdilution method. Type of test: functional.
In test [9] the test system is Staphylococcus aureus. Briefly: Ratio of ciprofloxacin MIC to compound MIC for Staphylococcus aureus ATCC 25923 by broth microdilution method. Type of test: functional.
Test [10] can be described thus: Selectivity ratio of EC50 for HEK293 cells to MIC for methicillin-resistant Staphylococcus aureus 14001. Format: functional. In outline:
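HEK-293 cells grown at 37 °C in humidified 5% CO₂ with penicillin and […] streptomycin. Seeded at 3 × 10⁵ cells/well for 24 h. Compounds (50 mg/mL DMSO stock) were diluted in medium with 2% FBS to final 2–500 µg/mL and applied for 48 h at 37 °C. Read-out was MTT formazan. EC50 was taken relative to control-cell growth, mean ± SD of three independent experiments, then divided by the MRSA MIC.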

In test [11] the test system is Staphylococcus aureus. Briefly: Ratio of vancomycin MIC to compound MIC for methicillin-resistant Staphylococcus aureus 14001 by broth microdilution method. Type of test: functional. An outline of the steps:
as §2

In test [12] the test system is Staphylococcus aureus. The test can be described thus: Ratio of ciprofloxacin MIC to compound MIC for methicillin-resistant Staphylococcus aureus 14001 by broth microdilution method. Type of test: functional. In outline:
as §2

Consider `CCn1c(-c2cccc(Cl)c2)nn(CN2CCN(c3cc4c(cc3F)c(=O)c(C(=O)O)cn4C3CC3)CC2)c1=S`, for which the MIC came out at 0.84 µM (≈ 0.49 µg/mL) with Micrococcus luteus [1]; 0.2 µM (≈ 0.117 µg/mL) in the test on Bacillus cereus; 0.1 µM (≈ 0.0583 µg/mL) against Bacillus subtilis; 0.84 µM (≈ 0.49 µg/mL) in test [2]; 0.84 µM (≈ 0.49 µg/mL) against Staphylococcus aureus [3]; 0.41 µM (≈ 0.239 µg/mL) in the test on Staphylococcus aureus [6]. In addition, the minimum inhibitory concentration (MIC) was determined as 0.051 µM (≈ 0.0297 µg/mL) with Proteus mirabilis, 0.41 µM (≈ 0.239 µg/mL) with Pseudomonas aeruginosa [7] and 0.051 µM (≈ 0.0297 µg/mL) in the test on Escherichia coli. The same compound showed a pEC50 with HEK293 of 4.40. The Ratio in the test on Micrococcus luteus [4] stood at 7.5; in the test with Staphylococcus aureus [5], 2. The same compound yielded an MBC in the test on Staphylococcus aureus [6] of 0.84 µM (≈ 0.49 µg/mL).

`O=C(O)c1cn(C2CC2)c2cc(N3CCN(Cn4nc(-c5cccc(O)c5)n(-c5cccc([N+](=O)[O-])c5)c4=S)CC3)c(F)cc2c1=O`: the MIC was 1.49 µM (≈ 0.98 µg/mL) in the test on Micrococcus luteus [1]; 0.18 µM (≈ 0.118 µg/mL) in the test on Bacillus cereus; 0.18 µM (≈ 0.118 µg/mL) against Bacillus subtilis; 0.74 µM (≈ 0.487 µg/mL) in test [2]; 0.74 µM (≈ 0.487 µg/mL) against Staphylococcus aureus [3]; 0.36 µM (≈ 0.237 µg/mL) against Staphylococcus aureus [6]. Moreover, the values for the MIC in the test with Proteus mirabilis, against Pseudomonas aeruginosa [7] and with Escherichia coli were 0.023 µM (≈ 0.0151 µg/mL), 0.18 µM (≈ 0.118 µg/mL) and 0.023 µM (≈ 0.0151 µg/mL), respectively. Moreover, the Ratio is 4 in the test on Pseudomonas aeruginosa [8] and 2 in the test with Staphylococcus aureus [5]. The compound further showed an MBC against Staphylococcus aureus [6] of 0.74 µM (≈ 0.487 µg/mL).

`O=C(O)c1cn(C2CC2)c2cc(N3CCN(Cn4nc(-c5cccc(O)c5)n(-c5cccc(I)c5)c4=S)CC3)c(F)cc2c1=O`: the MIC in the test with Micrococcus luteus [1] is 1.33 µM (≈ 0.982 µg/mL); in the test on Bacillus cereus it was 0.16 µM (≈ 0.118 µg/mL); against Bacillus subtilis, 0.32 µM (≈ 0.236 µg/mL); in test [2] it was 0.66 µM (≈ 0.487 µg/mL); against Staphylococcus aureus [3], 0.66 µM (≈ 0.487 µg/mL); in the test with Staphylococcus aureus [6], 0.66 µM (≈ 0.487 µg/mL). Also, the minimum inhibitory concentration (MIC) against Proteus mirabilis is 0.041 µM (≈ 0.0303 µg/mL); in the test on Pseudomonas aeruginosa [7] it was 0.081 µM (≈ 0.0598 µg/mL); in the test with Escherichia coli, 0.041 µM (≈ 0.0303 µg/mL). In addition, the Ratio in the test on Pseudomonas aeruginosa [8] amounted to 8; in the test on Staphylococcus aureus [5], 1. Further, the MBC in the test with Staphylococcus aureus [6] came to 0.66 µM (≈ 0.487 µg/mL).

With `O=C(O)c1cn(C2CC2)c2cc(N3CCN(Cn4nc(-c5cccc(O)c5)n(-c5ccc(Cl)cc5Cl)c4=S)CC3)c(F)cc2c1=O`, the MIC against Micrococcus luteus [1] was found to be 1.44 µM (≈ 0.981 µg/mL); in the test on Bacillus cereus, 0.18 µM (≈ 0.123 µg/mL); in the test with Bacillus subtilis it was 0.18 µM (≈ 0.123 µg/mL); in [2], 0.35 µM (≈ 0.239 µg/mL); against Staphylococcus aureus [3] it was 0.35 µM (≈ 0.239 µg/mL); in the test with Staphylococcus aureus [6], 0.35 µM (≈ 0.239 µg/mL). Also, the MIC in the test with Proteus mirabilis worked out at 0.022 µM (≈ 0.015 µg/mL); in the test with Pseudomonas aeruginosa [7] it was 0.088 µM (≈ 0.06 µg/mL); in the test with Escherichia coli, 0.044 µM (≈ 0.03 µg/mL). For the same compound, the Ratio is on record as 8 with Pseudomonas aeruginosa [8], 8.5 with Staphylococcus aureus [9] and 2 in the test on Staphylococcus aureus [5]. In addition, in the test on Staphylococcus aureus [6], the MBC stood at 0.71 µM (≈ 0.484 µg/mL).

Turning to `O=C(O)c1cn(C2CC2)c2cc(N3CCN(Cn4nc(-c5cccc(O)c5)n(-c5cc(Cl)cc(Cl)c5)c4=S)CC3)c(F)cc2c1=O`, the MIC is 1.44 µM (≈ 0.981 µg/mL) in the test on Micrococcus luteus [1]; 0.18 µM (≈ 0.123 µg/mL) against Bacillus cereus; 0.18 µM (≈ 0.123 µg/mL) against Bacillus subtilis; 0.35 µM (≈ 0.239 µg/mL) in test [2]; 0.72 µM (≈ 0.491 µg/mL) against Staphylococcus aureus [3]; 0.088 µM (≈ 0.06 µg/mL) with Staphylococcus aureus [6]. The MIC in the test on Proteus mirabilis worked out at 0.044 µM (≈ 0.03 µg/mL); in the test with Pseudomonas aeruginosa [7] it was 0.088 µM (≈ 0.06 µg/mL); with Escherichia coli, 0.022 µM (≈ 0.015 µg/mL). Also, the Ratio in the test on Pseudomonas aeruginosa [8] is given as 8; in test [10], 600; with Staphylococcus aureus [11], 8; in the test with Staphylococcus aureus [12], 17; in the test on Staphylococcus aureus [5], 4. Moreover, the pEC50 in the test on HEK293 was 4.28. In the test on Staphylococcus aureus [6], this compound yielded an MBC of 0.35 µM (≈ 0.239 µg/mL).

As for `COc1ccc(-n2c(-c3cccc(Cl)c3)nn(CN3CCN(c4cc5c(cc4F)c(=O)c(C(=O)O)cn5C4CC4)CC3)c2=S)cc1`, the MIC stood at 2.95 µM (≈ 1.95 µg/mL) against Micrococcus luteus [1]; 0.36 µM (≈ 0.238 µg/mL) with Bacillus cereus; 0.09 µM (≈ 0.0595 µg/mL) in the test on Bacillus subtilis; 1.48 µM (≈ 0.979 µg/mL) in test [2]; 1.48 µM (≈ 0.979 µg/mL) against Staphylococcus aureus [3]; 0.74 µM (≈ 0.489 µg/mL) against Staphylococcus aureus [6]. For the same compound, the MIC against Proteus mirabilis was 0.023 µM (≈ 0.0152 µg/mL); in the test with Pseudomonas aeruginosa [7], 0.36 µM (≈ 0.238 µg/mL); against Escherichia coli it was 0.023 µM (≈ 0.0152 µg/mL). Further, the Ratio in the test on Staphylococcus aureus [5] came out at 1. The same compound displayed an MBC in the test with Staphylococcus aureus [6] of 0.74 µM (≈ 0.489 µg/mL).

As to `O=C(O)c1cn(C2CC2)c2cc(N3CCNCC3)c(F)cc2c1=O` [CIPROFLOXACIN], the MIC in the test with Micrococcus luteus [1] was found to be 5.88 µM (≈ 1.95 µg/mL); with Bacillus cereus, 0.36 µM (≈ 0.119 µg/mL); in the test on Bacillus subtilis, 0.09 µM (≈ 0.0298 µg/mL); in test [2], 1.48 µM (≈ 0.49 µg/mL); against Staphylococcus aureus [3], 2.96 µM (≈ 0.981 µg/mL); with Staphylococcus aureus [6] it was 1.48 µM (≈ 0.49 µg/mL). In addition, the MIC against Proteus mirabilis worked out at 0.045 µM (≈ 0.0149 µg/mL); in the test with Pseudomonas aeruginosa [7], 0.72 µM (≈ 0.239 µg/mL); against Escherichia coli, 0.024 µM (≈ 0.00795 µg/mL). In addition, in the test on Staphylococcus aureus [5], the Ratio was 4. The compound further had a minimal bactericidal concentration (MBC) against Staphylococcus aureus [6] of 5.92 µM (≈ 1.96 µg/mL).
